The source made the active and inactive calls. The rule behind the calls is not given here.
Key:
Jurkat [1] = test: Cytostatic activity against human Jurkat cells assessed as population doubling level at 2 umol/L after 6 days using Burker counting chamber (reference value: 3.25); format: functional
How it was run: (§1)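 Cells were seeded at 2.5 × 10^5 cells/mL in DMSO-containing medium, with or without 2 μmol/L compound. Cells were counted daily in a Bürker chamber. PDL was calculated as log(Nf/N0)/log 2 over 6 days. Values are mean ± SD of three experiments, compared with DMSO controls.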

[2] = molecular target: Myc proto-oncogene protein (Homo sapiens) (UniProt P01106); test: Inhibition of C-MYC in human REH cells assessed as decrease in PKM2 level at EC50 measured after 24 hrs by RT-qPCR analysis; format: cell-based
Myc proto-oncogene protein (Homo sapiens), sequence (P01106 whole entry): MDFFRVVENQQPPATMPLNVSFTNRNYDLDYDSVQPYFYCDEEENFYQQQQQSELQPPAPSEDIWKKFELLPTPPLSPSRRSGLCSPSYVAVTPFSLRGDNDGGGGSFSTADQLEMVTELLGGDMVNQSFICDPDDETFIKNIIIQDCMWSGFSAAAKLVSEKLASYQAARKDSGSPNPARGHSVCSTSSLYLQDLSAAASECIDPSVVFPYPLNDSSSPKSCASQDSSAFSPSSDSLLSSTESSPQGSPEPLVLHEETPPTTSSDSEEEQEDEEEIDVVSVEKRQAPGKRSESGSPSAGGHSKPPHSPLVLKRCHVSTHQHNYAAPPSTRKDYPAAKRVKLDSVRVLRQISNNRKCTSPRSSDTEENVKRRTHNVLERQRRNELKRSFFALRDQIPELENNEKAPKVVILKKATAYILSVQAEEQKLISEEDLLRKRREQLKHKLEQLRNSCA

[3] = molecular target: Myc proto-oncogene protein (Homo sapiens) (UniProt P01106); test: Inhibition of C-MYC in human Jurkat cells assessed as decrease in PKM2 level at EC50 measured after 24 hrs by RT-qPCR analysis; format: cell-based
Jurkat [4] = test: Inhibition of P70S6K in human Jurkat cells assessed as decrease in C-MYC expression measured after 24 hrs by immunoblot analysis; format: cell-based
How it was run: (§2)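 Cells prepared as for RT-qPCR (7.5 × 10^5 cells/mL). Treated either with the line-specific EC50 concentration over a time course, or 24 h with graded concentrations up to that EC50. Cells washed with phosphatase inhibitors and lysed in RIPA; 40 μg protein per lane on SDS-PAGE, then nitrocellulose. Immunoblotted for C-MYC, P70S6K, p-P70S6K (Ser424) and actin.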

Jurkat [5] = test: Cytostatic activity against eFluor670-labelled human Jurkat cells assessed as live cells at 2 umol/L measured on day 1 by Hoechst-33258 staining-based FACS analysis (reference value: 98.2%); format: functional
Jurkat [6] = test: Cytostatic activity against eFluor670-labelled human Jurkat cells assessed as live cells at 2 umol/L measured on day 2 by Hoechst-33258 staining-based FACS analysis (reference value: 97%); format: functional
NALM-6 [7] = test: Cytostatic activity against eFluor670-labelled human NALM6 cells assessed as live cells at 2 umol/L measured on day 5 by Hoechst-33258 staining-based FACS analysis (reference value: 98.6%); format: functional
[8] = molecular target: Myc proto-oncogene protein (Homo sapiens) (UniProt P01106); test: Inhibition of C-MYC in human NALM6 cells assessed as decrease in LDHA level at EC50 measured after 24 hrs by RT-qPCR analysis; format: cell-based; conditions: NALM-6
[9] = Downregulation of P70S6K protein expression in human Jurkat cells up to 20 umol/L measured after 24 hrs by immunoblot analysis; format: functional, cell-based; how it was run: as §2
NALM-6 [10] = test: Decrease in C-MYC mRNA level in human NALM6 cells at EC50 measured after 24 hrs by RT-qPCR analysis; format: functional, cell-based
REH [11] = test: Cytostatic activity against eFluor670-labelled human REH cells assessed as live cells at 2 umol/L measured on day 5 by Hoechst-33258 staining-based FACS analysis (reference value: 85.6%); format: functional
[12] = molecular target: Myc proto-oncogene protein (Homo sapiens) (UniProt P01106); test: Inhibition of C-MYC in human Jurkat cells assessed as decrease in LDHA level at EC50 measured after 24 hrs by RT-qPCR analysis; format: cell-based
[13] = Cytotoxicity against PHA/LPS-stimulated CD3-positive T-lymphocytes in eFluor-670-labeled human PBMC assessed as proliferation index at 2 umol/L administered post 18 hrs of PHA/LPS-stimulation measured after 72 hrs by Hoechst-33258 staining-based FACS analysis (reference value: 1.58); format: toxicity; conditions: t-cell, 2 µM
How it was run: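 PBMC were labelled with 1 μmol/L CPD, stimulated with PHA (5 μg/mL) plus LPS (1 μg/mL), and seeded at 3 × 10^5 cells/well in 300 μL. Compound was added after 18 h and left for 72 h. Cells were stained with anti-CD3. Unstimulated cells set the CPD+ gate. Proliferation index, division index and % divided were calculated for CPD+CD3+ Hoechst-negative cells.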

[14] = Cytotoxicity against CD3+ T-lymphocytes in human PBMC population assessed as reduction in viable cells measured after 24 hrs by Hoechst-33258 staining-based FACS analysis; format: toxicity, cell-based, T-cell
How it was run: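 PBMC were isolated from blood on a Ficoll-Paque gradient and seeded at 1 × 10^5 cells/well in 400 μL RPMI1640. Cells were exposed to a range of compound concentrations for 24 h. Viable CD3+, CD14+ and CD20+ populations were measured as Hoechst 33258-negative singlets by flow cytometry. EC50 was obtained by five-parameter nonlinear regression.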

[15] = Downregulation of P70S6K protein expression in human REH cells at EC50 measured after 24 hrs by immunoblot analysis; format: functional, cell-based; how it was run: as §2
Jurkat [16] = test: Inhibition of P70S6K in human Jurkat cells assessed as decrease in c-MYC expression at EC50 up to 24 hrs by immunoblot analysis; format: cell-based; how it was run: as §2
[17] = Cytotoxicity against human Jurkat cells assessed as reduction in viable cells measured after 24 hrs by Hoechst-33258 staining-based FACS analysis; format: functional, cell-based
How it was run: (§3)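 Leukemic lines kept in RPMI1640 with 10% FBS, penicillin/streptomycin, 37 °C, 5% CO2. Seeded at 2 × 10^5 cells/mL and exposed 24 h to a range of compound concentrations (DMSO stock); medium and DMSO negative controls. Live fraction taken from Hoechst 33258-negative singlets by flow cytometry. EC50 from five-parameter nonlinear regression.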

REH [18] = test: Cytostatic activity against eFluor670-labelled human REH cells assessed as live cells at 2 umol/L measured on day 1 by Hoechst-33258 staining-based FACS analysis (reference value: 89.8%); format: functional
REH [19] = test: Decrease in C-MYC mRNA level in human REH cells at EC50 measured after 24 hrs by RT-qPCR analysis; format: functional, cell-based
Jurkat [20] = test: Cytostatic activity against eFluor670-labelled human Jurkat cells assessed as live cells at 2 umol/L measured on day 5 by Hoechst-33258 staining-based FACS analysis (reference value: 97%); format: functional
[21] = molecular target: Myc proto-oncogene protein (Homo sapiens) (UniProt P01106); test: Inhibition of C-MYC in human NALM6 cells assessed as decrease in PKM2 level at EC50 measured after 24 hrs by RT-qPCR analysis; format: cell-based; conditions: NALM-6
[22] = Cytotoxicity against human NALM6 cells assessed as reduction in viable cells measured after 24 hrs by Hoechst-33258 staining-based FACS analysis; format: functional, cell-based; conditions: NALM-6, 24 h; how it was run: as §3
NALM-6 [23] = test: Cytostatic activity against human NALM6 cells at 2 umol/L measured after 4 to 5 days using Burker counting chamber; format: functional, cell-based; how it was run: as §1
REH [24] = test: Cytostatic activity against eFluor670-labelled human REH cells assessed as live cells at 2 umol/L measured on day 2 by Hoechst-33258 staining-based FACS analysis (reference value: 90.8%); format: functional
[25] = Downregulation of P70S6K protein expression in human NALM6 cells at EC50 measured after 24 hrs by immunoblot analysis; format: functional, cell-based; conditions: NALM-6; how it was run: as §2
NALM-6 [26] = test: Cytostatic activity against eFluor670-labelled human NALM6 cells assessed as live cells at 2 umol/L measured on day 4 by Hoechst-33258 staining-based FACS analysis (reference value: 98.6%); format: functional
REH [27] = test: Cytostatic activity against eFluor670-labelled human REH cells assessed as live cells at 2 umol/L measured immediately after compound addition by Hoechst-33258 staining-based FACS analysis (reference value: 44.1%); format: functional
Jurkat [28] = test: Inhibition of P70S6K in human Jurkat cells assessed as decrease in phosphorylated P70S6K expression at EC50 by immunoblot analysis; format: cell-based; conditions: TDE = time-dependent effect; how it was run: as §2

CCCCCC(=O)C1=C(O)C(=O)c2c(O)c(O)cc(O)c2C1=O
Activity (Jurkat [1]): 1.64 | inhibition [2]: Active | inhibition [3]: Active | inhibition (Jurkat [4]): Dose-dependent effect | Activity (Jurkat [5]): 88.4% | Activity (Jurkat [6]): 70.1% | Activity (NALM-6 [7]): 50.1% | inhibition [8]: Active | inhibition [9]: Active | Activity (NALM-6 [10]): Active | Activity (REH [11]): 4.17% | inhibition [12]: Active | Activity_index [13]: 1.23 | EC50 at 24 h [14]: 65.7 µM | Activity [15]: Active | inhibition (Jurkat [16]): Active | EC50 [17]: 7.41 µM | Activity (REH [18]): 74.9% | Activity (REH [19]): Active | Activity (Jurkat [20]): 25.5% | inhibition [21]: Active | EC50 [22]: 16.7 µM | Activity (NALM-6 [23]): Active | Activity (REH [24]): 40.2% | Activity [25]: Active | Activity (NALM-6 [26]): 96.7% | Activity (REH [27]): 44.1% | inhibition (Jurkat [28]): Tde

Reference: ChEMBL document CHEMBL3868590, “Quambalarine B, a Secondary Metabolite from Quambalaria cyanescens with Potential Anticancer Properties” (J Nat Prod, 2016)
